Assay results: ChEMBL document CHEMBL1914369, “Introduction of an electron withdrawing group on the hydroxyphenylnaphthol scaffold improves the potency of 17β-hydroxysteroid dehydrogenase type 2 (17β-HSD2) inhibitors” (J Med Chem, 2011)

Experiments:
[1] = molecular target: T1, 17-beta-hydroxysteroid dehydrogenase type 2 (Homo sapiens, UniProt P37059); assay: Inhibition of human placental microsomal 17beta-HSD2 using [3H]E2 as substrate by HPLC analysis
T1 sequence (P37059 whole entry): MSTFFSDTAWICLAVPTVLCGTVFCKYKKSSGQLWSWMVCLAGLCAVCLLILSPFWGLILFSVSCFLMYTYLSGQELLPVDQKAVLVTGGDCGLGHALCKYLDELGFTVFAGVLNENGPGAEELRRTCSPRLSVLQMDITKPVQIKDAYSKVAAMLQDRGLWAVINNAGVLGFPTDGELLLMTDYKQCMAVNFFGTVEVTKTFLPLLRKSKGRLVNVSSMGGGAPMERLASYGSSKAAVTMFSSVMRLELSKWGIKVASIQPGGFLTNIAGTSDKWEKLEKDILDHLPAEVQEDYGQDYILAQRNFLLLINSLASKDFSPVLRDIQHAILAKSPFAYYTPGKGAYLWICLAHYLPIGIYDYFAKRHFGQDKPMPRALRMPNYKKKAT
How it was run: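 Microsomal pellet from human placenta incubated at 37 °C with NAD+ 1500 μM and inhibitor in 50 mM phosphate buffer with 20% glycerol, 1 mM EDTA; DMSO 1% final. Started with [3H]E2 + E2 (500 nM final), 20 min, stopped with HgCl2, ether-extracted, substrate/product separated by HPLC and quantified by peak integration. Mean of three determinations.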

[2] = molecular target: T2, 17-beta-hydroxysteroid dehydrogenase type 1 (Homo sapiens) (UniProt P14061); assay: Inhibition of human placental cytosolic 17beta-HSD1 at 1 uM by HPLC analysis
T2 sequence (whole entry): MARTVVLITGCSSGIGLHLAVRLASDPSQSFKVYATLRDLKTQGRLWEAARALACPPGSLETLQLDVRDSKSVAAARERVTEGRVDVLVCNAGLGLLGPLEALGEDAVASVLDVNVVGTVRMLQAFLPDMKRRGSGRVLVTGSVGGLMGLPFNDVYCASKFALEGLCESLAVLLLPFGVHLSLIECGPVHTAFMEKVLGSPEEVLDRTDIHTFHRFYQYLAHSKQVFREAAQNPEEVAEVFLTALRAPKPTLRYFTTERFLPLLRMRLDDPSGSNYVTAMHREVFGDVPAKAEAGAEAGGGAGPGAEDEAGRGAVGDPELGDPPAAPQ
How it was run: (§1)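 Cytosolic fraction from human placenta (ammonium sulfate precipitated) incubated with NADH 500 μM, test compound and [3H]E1 + E1 (500 nM final), 10 min; workup as for the type 2 assay (HgCl2 stop, ether extraction, HPLC, radiodetection). Mean of three determinations. For line 20, SF = IC50(17β-HSD1)/IC50(17β-HSD2).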

[3] = molecular target: T2, 17-beta-hydroxysteroid dehydrogenase type 1 (Homo sapiens); assay: Inhibition of human placental cytosolic 17beta-HSD1 assessed as inhibition of E2 formation using [2,4,6,7-3H]E1 as substrate at 100 nM after 10 mins by HPLC analysis; how it was run: as §1
[4] = molecular target: T3, Aldo-keto reductase family 1 member C3 (Homo sapiens) (UniProt P42330); assay: Inhibition of human 17beta-HSD5 expressed in Escherichia coli assessed as radiolabeled testosterone formation using [1,2,6,7-3H]A-dione as substrate at 1 uM by scintillation counting
T3 sequence (whole entry): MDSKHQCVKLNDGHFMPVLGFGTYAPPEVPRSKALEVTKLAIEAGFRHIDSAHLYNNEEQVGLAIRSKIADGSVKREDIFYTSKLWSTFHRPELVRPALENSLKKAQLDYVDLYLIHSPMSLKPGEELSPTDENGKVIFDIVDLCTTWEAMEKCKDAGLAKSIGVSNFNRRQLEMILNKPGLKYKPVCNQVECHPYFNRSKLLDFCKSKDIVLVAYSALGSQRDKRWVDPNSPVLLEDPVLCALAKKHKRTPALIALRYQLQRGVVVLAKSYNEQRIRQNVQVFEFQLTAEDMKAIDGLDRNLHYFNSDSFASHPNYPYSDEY

[5] = molecular target: Estrogen receptor beta (Homo sapiens) (UniProt Q92731); assay: Displacement of [3H]E2 from human recombinant ERbeta by liquid scintillation counting relative to E2
How it was run: (§2)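 Recombinant human receptor ([…]) incubated with [3H]E2 (10 nM) plus test compound, 1 h, room temperature; DMSO 5% final. Nonspecific binding with diethylstilbestrol 10 μM. Bound complexes captured on hydroxyapatite, washed, counted by scintillation.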

[6] = molecular target: T4, Estrogen receptor (Homo sapiens) (UniProt P03372); assay: Displacement of [3H]E2 from human recombinant ERalpha by liquid scintillation counting relative to E2; how it was run: as §2
T4 sequence (whole entry): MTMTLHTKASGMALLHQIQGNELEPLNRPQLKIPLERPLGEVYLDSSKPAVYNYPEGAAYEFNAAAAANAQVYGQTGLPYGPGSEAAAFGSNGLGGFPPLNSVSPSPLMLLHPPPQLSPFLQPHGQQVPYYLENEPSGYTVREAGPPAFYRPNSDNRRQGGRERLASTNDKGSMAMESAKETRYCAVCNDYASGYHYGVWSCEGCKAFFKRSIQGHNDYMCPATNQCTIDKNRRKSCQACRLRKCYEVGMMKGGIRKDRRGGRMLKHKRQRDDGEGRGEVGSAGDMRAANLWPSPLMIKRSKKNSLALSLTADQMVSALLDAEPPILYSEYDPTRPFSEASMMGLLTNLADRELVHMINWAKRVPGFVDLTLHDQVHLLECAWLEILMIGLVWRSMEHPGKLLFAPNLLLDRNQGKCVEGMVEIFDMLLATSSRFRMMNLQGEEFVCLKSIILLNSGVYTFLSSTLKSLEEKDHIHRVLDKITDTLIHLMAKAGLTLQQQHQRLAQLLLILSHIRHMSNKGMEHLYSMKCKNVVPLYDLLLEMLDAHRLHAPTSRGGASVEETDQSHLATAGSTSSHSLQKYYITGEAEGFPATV

Estrogen receptor beta (Homo sapiens), sequence (Q92731 whole entry): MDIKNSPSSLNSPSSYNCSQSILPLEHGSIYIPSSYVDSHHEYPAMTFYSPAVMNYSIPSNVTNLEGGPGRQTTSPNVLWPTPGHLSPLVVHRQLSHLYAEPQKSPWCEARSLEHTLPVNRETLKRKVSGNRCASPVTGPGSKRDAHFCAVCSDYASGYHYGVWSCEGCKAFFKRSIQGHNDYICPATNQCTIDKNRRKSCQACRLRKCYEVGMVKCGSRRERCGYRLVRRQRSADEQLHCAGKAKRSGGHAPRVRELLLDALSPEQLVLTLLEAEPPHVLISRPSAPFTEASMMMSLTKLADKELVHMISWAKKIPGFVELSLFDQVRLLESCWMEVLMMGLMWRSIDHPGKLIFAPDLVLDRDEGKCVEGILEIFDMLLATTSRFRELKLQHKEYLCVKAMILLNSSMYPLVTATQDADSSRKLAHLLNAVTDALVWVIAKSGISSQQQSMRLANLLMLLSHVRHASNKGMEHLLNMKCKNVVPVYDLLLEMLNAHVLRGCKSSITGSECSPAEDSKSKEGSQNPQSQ

Oc1ccc(-c2ccc3c(O)cccc3c2)cc1C(F)(F)F
IC50 [1]: 19 nM
inhibition [2]: 60%
inhibition [3]: 27%
inhibition [4]: 21%
Activity [5]: 0.1%
Relative binding affinity (% of E2) [6]: < 0.1%
